The source made the active and inactive calls. The calls are words filed in the database; no cut-off is given here.
Columns and labels:
[1] = molecular target: T1, C-C chemokine receptor type 2 (Homo sapiens, UniProt P41597); assay: Displacement of [125I]MCP1 from human CCR2b in THP1 cells; assay type: cell-based, THP-1
Method in brief: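 Radioligand competition with [125I]-MCP-1 on THP-1 cells. IC50 taken from dose-response curves built from duplicate points; where SD is given, value is mean of at least three independent experiments.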
Target sequence in this assay (P41597 whole entry): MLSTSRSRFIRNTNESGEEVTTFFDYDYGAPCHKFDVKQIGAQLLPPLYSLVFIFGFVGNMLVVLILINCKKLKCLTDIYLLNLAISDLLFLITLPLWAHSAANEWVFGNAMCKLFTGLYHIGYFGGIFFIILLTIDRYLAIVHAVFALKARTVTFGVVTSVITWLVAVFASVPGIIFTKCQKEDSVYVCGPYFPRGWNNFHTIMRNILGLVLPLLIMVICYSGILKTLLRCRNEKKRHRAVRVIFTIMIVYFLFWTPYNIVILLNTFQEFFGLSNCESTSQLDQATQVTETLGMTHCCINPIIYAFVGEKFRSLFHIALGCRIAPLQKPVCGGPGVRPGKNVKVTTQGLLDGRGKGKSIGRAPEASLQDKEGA

[2] = molecular target: T1, C-C chemokine receptor type 2; assay: Antagonist activity at human CCR2 in THP1 cells assessed as inhibition of MCP1-induced calcium flux; assay type: functional, cell-based, THP-1
Method in brief: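 THP-1 cells grown in HBSS loading buffer with 1% FBS and 20 mM HEPES, spun down, then loaded 30 min with Fluo-3 AM (2 million cells/mL, 4 µM dye, 20 mM HEPES, 0.1% BSA, 5 mM probenecid). Washed three times into HEPES/NaCl/glucose buffer with 2.5 mM probenecid, 1.25 mM CaCl2 and 0.1% BSA; 150,000 cells/well. Compound added 3 min before 10^-7 M human MCP-1; intracellular Ca2+ read by FLIPR.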
Target sequence in this assay (P41597 whole entry): as above

[3] = molecular target: T1, C-C chemokine receptor type 2; assay: Antagonist activity at human CCR2 in THP1 cells assessed as inhibition of calcium flux in absence of MCP1; assay type: functional, cell-based; conditions: THP-1
Target sequence in this assay (P41597 whole entry, looked up): as the sequence (P41597 whole entry) above

[4] = molecular target: T2, C-C chemokine receptor type 1 (Homo sapiens) (UniProt P32246); assay: Displacement of [125I]MIP-1alpha from human CCR1 in THP cells at 1 uM
T2 sequence (whole entry): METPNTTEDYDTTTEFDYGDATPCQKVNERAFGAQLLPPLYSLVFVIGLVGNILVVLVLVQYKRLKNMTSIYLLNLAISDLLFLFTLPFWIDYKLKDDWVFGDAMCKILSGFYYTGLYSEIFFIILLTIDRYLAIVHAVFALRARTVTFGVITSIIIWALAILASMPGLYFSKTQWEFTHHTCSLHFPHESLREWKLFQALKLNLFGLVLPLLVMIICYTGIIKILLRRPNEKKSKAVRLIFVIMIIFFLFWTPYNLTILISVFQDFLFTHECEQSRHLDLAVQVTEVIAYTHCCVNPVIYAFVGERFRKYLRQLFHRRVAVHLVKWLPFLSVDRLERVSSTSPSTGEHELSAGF

[5] = molecular target: T1, C-C chemokine receptor type 2; assay: Displacement of [125I]MCP1 from human CCR2b in HEK293 cells; assay type: cell-based
Method in brief: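 Competition for [125I]-MCP-1 binding on HEK293 cells transfected with human CCR2b receptor.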
Target sequence in this assay (P41597 whole entry): as the sequence (P41597 whole entry) above

[6] = molecular target: T3, C-C chemokine receptor type 1 (Homo sapiens, UniProt P32246); assay: Displacement of [125I]MIP-1alpha from human CCR1 in THP cells
T3 sequence (P32246 whole entry): T2 sequence (whole entry)

| SMILES | IC50 [1] [nM] | other results |
| --- | --- | --- |
| O=C(CNC(=O)c1ccccc1)N[C@@H]1CCN(Cc2ccc(Cl)cc2)C1 | > 10000 |  |
| C=Cc1ccc(CN2CC[C@@H](NC(=O)CNC(=O)c3cc(C(F)(F)F)ccc3N)C2)cc1 | 19 |  |
| O=C(CNC(=O)c1cccc(C(F)(F)F)c1)N[C@@H]1CCN(Cc2ccc(Cl)cc2Cl)C1 | 300 |  |
| C=Cc1ccc(CN2CC[C@@H](NC(=O)CNC(=O)c3cccc(C(F)(F)F)c3)C2)cc1 | 121 |  |
| O=C(CNC(=O)c1cccc([N+](=O)[O-])c1)N[C@@H]1CCN(Cc2ccc(Cl)cc2)C1 | 832 |  |
| O=C(CNC(=O)c1cccc(F)c1)N[C@@H]1CCN(Cc2ccc(Cl)cc2)C1 | 4330 |  |
| O=C(CNC(=O)c1cccc(C(F)(F)F)c1)N[C@@H]1CCN(Cc2ccc(Br)cc2)C1 | 166 |  |
| Nc1cccc(C(=O)NCC(=O)N[C@@H]2CCN(Cc3ccc(Cl)cc3)C2)c1 | > 10000 |  |
| O=C(CNC(=O)c1ccccc1Cl)N[C@@H]1CCN(Cc2ccc(Cl)cc2)C1 | > 10000 |  |
| COc1cccc(CN2CC[C@@H](NC(=O)CNC(=O)c3cccc(C(F)(F)F)c3)C2)c1 | 3170 |  |
| O=C(CNC(=O)c1cccc(Cl)c1)N[C@@H]1CCN(Cc2ccc(Cl)cc2)C1 | 2400 |  |
| Nc1ccc(C(F)(F)F)cc1C(=O)NCC(=O)N[C@@H]1CCN(Cc2ccc(O)cc2)C1 | 42 |  |
| Cc1cccc(CN2CC[C@@H](NC(=O)CNC(=O)c3cccc(C(F)(F)F)c3)C2)c1 | 3100 |  |
| O=C(CNC(=O)c1cccc(C(F)(F)F)c1)N[C@@H]1CCN(Cc2ccc([N+](=O)[O-])cc2)C1 | 1550 |  |
| O=C(CNC(=O)c1cccc(C(F)(F)F)c1)N[C@@H]1CCN(Cc2cccc(Cl)c2)C1 | > 5000 |  |
| O=C(CNC(=O)c1cccc(C(F)(F)F)c1)N[C@@H]1CCN(Cc2ccc(O)cc2)C1 | 226 | IC50 [2]: 365 nM; Activity [3]: inactive |
| Cc1ccc(CN2CC[C@@H](NC(=O)CNC(=O)c3cc(C(F)(F)F)ccc3N)C2)cc1N | 6.1 |  |
| O=C(CNC(=O)c1cccc(C(F)(F)F)c1)N[C@@H]1CCN(Cc2ccc(F)cc2)C1 | 960 |  |
| O=C(CNC(=O)c1ccc(Cl)cc1)N[C@@H]1CCN(Cc2ccc(Cl)cc2)C1 | > 5000 |  |
| COc1ccc(CN2CC[C@@H](NC(=O)CNC(=O)c3cccc(C(F)(F)F)c3)C2)cc1 | 114 |  |

| SMILES | IC50 [1] [nM] | other results |
| --- | --- | --- |
| Cc1ccccc1CN1CC[C@@H](NC(=O)CNC(=O)c2cccc(C(F)(F)F)c2)C1 | 960 |  |
| Nc1ccc(OC(F)(F)F)cc1C(=O)NCC(=O)N[C@@H]1CCN(Cc2ccc(Cl)cc2)C1 | 88 |  |
| O=C(CNC(=O)c1cccc(C(F)(F)F)c1)N[C@@H]1CCN(Cc2ccccc2)C1 | 690 |  |
| Nc1ccccc1C(=O)NCC(=O)N[C@@H]1CCN(Cc2ccc(Cl)cc2)C1 | > 10000 |  |
| Cc1ccc(CN2CC[C@@H](NC(=O)CNC(=O)c3cccc(C(F)(F)F)c3)C2)cc1 | 116 | IC50 [2]: 64 nM; Activity [3]: inactive |
| O=C(CNC(=O)c1cccc(C(F)(F)F)c1)N[C@@H]1CCN(Cc2ccccc2Cl)C1 | 630 |  |
| N#Cc1ccc(CN2CC[C@@H](NC(=O)CNC(=O)c3cccc(C(F)(F)F)c3)C2)cc1 | 2650 |  |
| Nc1ccc([N+](=O)[O-])cc1C(=O)NCC(=O)N[C@@H]1CCN(Cc2ccc(Cl)cc2)C1 | 208 |  |
| Nc1cc(CN2CC[C@@H](NC(=O)CNC(=O)c3cc(C(F)(F)F)ccc3N)C2)ccc1Cl | 4.1 |  |
| COc1cccc(C(=O)NCC(=O)N[C@@H]2CCN(Cc3ccc(Cl)cc3)C2)c1 | > 10000 |  |
| COc1cc(CN2CC[C@@H](NC(=O)CNC(=O)c3cccc(C(F)(F)F)c3)C2)ccc1O | 153 |  |
| CCc1ccc(CN2CC[C@@H](NC(=O)CNC(=O)c3cccc(C(F)(F)F)c3)C2)cc1 | 59 |  |
| COc1cc(CN2CC[C@@H](NC(=O)CNC(=O)c3cc(C(F)(F)F)ccc3N)C2)ccc1O | 39 |  |
| O=C(CNC(=O)c1cccc(C(F)(F)F)c1)N[C@@H]1CCN(Cc2ccccc2-c2ccc3ccccc3c2)C1 | 759 |  |
| Cc1ccc(CN2CC[C@@H](NC(=O)CNC(=O)c3cc(C(F)(F)F)ccc3N)C2)c(C)c1 | 3.2 | IC50 [2]: 7.5 nM; Activity [3]: inactive |
| O=C(CNC(=O)c1cccc(OC(F)(F)F)c1)N[C@@H]1CCN(Cc2ccc(Cl)cc2)C1 | 489 |  |
| O=C(CNC(=O)c1ccccc1C(F)(F)F)N[C@@H]1CCN(Cc2ccc(Cl)cc2)C1 | > 10000 |  |
| Nc1ccc(C(F)(F)F)cc1C(=O)NCC(=O)N[C@@H]1CCN(Cc2ccc(Cl)cc2Cl)C1 | 96 |  |
| O=C(CNC(=O)c1cccc(Br)c1)N[C@@H]1CCN(Cc2ccc(Cl)cc2)C1 | 785 |  |
| COc1ccc(CN2CC[C@@H](NC(=O)CNC(=O)c3cc(C(F)(F)F)ccc3N)C2)cc1N | 5.3 |  |

| SMILES | IC50 [1] [nM] | other results |
| --- | --- | --- |
| COc1ccc(CN2CC[C@@H](NC(=O)CNC(=O)c3cc(C(F)(F)F)ccc3N)C2)cc1 | 20 |  |
| O=C(CNC(=O)c1cccc(C(F)(F)F)c1)N[C@@H]1CCN(Cc2ccc(OC(F)(F)F)cc2)C1 | 610 |  |
| CCc1ccc(CN2CC[C@@H](NC(=O)CNC(=O)c3cc(C(F)(F)F)ccc3N)C2)cc1 | 11 | IC50 [2]: 5.3 nM; Activity [3]: inactive |
| CSc1ccc(CN2CC[C@@H](NC(=O)CNC(=O)c3cccc(C(F)(F)F)c3)C2)cc1 | 204 |  |
| COc1ccc(CN2CC[C@@H](NC(=O)CNC(=O)c3cc(C(F)(F)F)ccc3N)C2)cc1O | 53 |  |
| Nc1ccc(I)cc1C(=O)NCC(=O)N[C@@H]1CCN(Cc2ccc(Cl)cc2)C1 | 308 |  |
| N#Cc1cccc(C(=O)NCC(=O)N[C@@H]2CCN(Cc3ccc(Cl)cc3)C2)c1 | > 10000 |  |
| CC(=O)Nc1ccc(CN2CC[C@@H](NC(=O)CNC(=O)c3cccc(C(F)(F)F)c3)C2)cc1 | 305 |  |
| Nc1ccc(C(F)(F)F)cc1C(=O)NCC(=O)N[C@@H]1CCN(Cc2ccc(Cl)cc2)C1 | 26 | inhibition [4]: 25%; IC50 [2]: 23.1 nM; IC50 [5]: 45 nM; IC50 [6]: > 1000 nM; Activity [3]: inactive |
| Cc1ccc(C(=O)NCC(=O)N[C@@H]2CCN(Cc3ccc(Cl)cc3)C2)cc1 | 10000 |  |
| Cc1ccccc1C(=O)NCC(=O)N[C@@H]1CCN(Cc2ccc(Cl)cc2)C1 | > 10000 |  |
| COc1ccccc1CN1CC[C@@H](NC(=O)CNC(=O)c2cccc(C(F)(F)F)c2)C1 | 1360 |  |
| Nc1ccc(Br)cc1C(=O)NCC(=O)N[C@@H]1CCN(Cc2ccc(Cl)cc2)C1 | 643 |  |
| Nc1cc(CN2CC[C@@H](NC(=O)CNC(=O)c3cc(C(F)(F)F)ccc3N)C2)ccc1O | 14 |  |
| O=C(CNC(=O)c1ccc(C(F)(F)F)cc1)N[C@@H]1CCN(Cc2ccc(Cl)cc2)C1 | > 5000 |  |
| Cc1cccc(C(=O)NCC(=O)N[C@@H]2CCN(Cc3ccc(Cl)cc3)C2)c1 | 2380 |  |
| Nc1ccc(Cl)cc1C(=O)NCC(=O)N[C@@H]1CCN(Cc2ccc(Cl)cc2)C1 | 730 |  |
| Cc1ccc(CN2CC[C@@H](NC(=O)CNC(=O)c3cc(C(F)(F)F)ccc3N)C2)cc1 | 20 |  |

Reference: ChEMBL document CHEMBL1144032, “Potent antagonists of the CCR2b receptor. Part 3: SAR of the (R)-3-aminopyrrolidine series” (Bioorg Med Chem Lett, 2008)
